Each structure is given as a SMILES string.

The target in experiment [1] is T1, NAD-dependent protein deacetylase sirtuin-2 (Homo sapiens, UniProt Q8IXJ6).
T1 sequence (Q8IXJ6 whole entry): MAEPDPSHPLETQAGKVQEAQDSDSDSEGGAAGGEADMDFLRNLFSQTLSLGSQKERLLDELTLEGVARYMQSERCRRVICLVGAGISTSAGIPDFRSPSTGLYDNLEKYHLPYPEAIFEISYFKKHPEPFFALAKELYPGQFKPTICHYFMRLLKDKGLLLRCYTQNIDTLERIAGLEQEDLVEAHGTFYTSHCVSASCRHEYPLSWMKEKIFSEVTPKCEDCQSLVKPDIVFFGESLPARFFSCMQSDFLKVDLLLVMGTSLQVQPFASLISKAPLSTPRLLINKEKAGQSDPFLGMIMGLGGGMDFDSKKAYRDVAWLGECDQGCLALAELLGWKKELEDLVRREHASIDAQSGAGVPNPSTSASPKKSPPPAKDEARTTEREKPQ
Description: Inhibition of human recombinant N-terminally His6-tagged SIRT2 after 4 hrs by homogeneous fluorescent deacetylase assay. Summed up:
(§1)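 Recombinant enzyme incubated with Z-(Ac)Lys-AMC (10.5 μM), NAD (500 μM) and inhibitor added from DMSO stock, 4 h at 37 °C. Enzyme amount set for 10–30% substrate conversion without inhibitor. Trypsin (1 mg/mL) plus nicotinamide (8 mM) added, 20 min at 37 °C. Fluorescence read at ex 390/em 460 nm. Inhibition calculated from remaining substrate versus no-inhibitor control. Run at least in duplicate.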

Experiment [2] addresses T2, NAD-dependent protein deacetylase sirtuin-1 (Homo sapiens, UniProt Q96EB6).
T2 sequence (Q96EB6 whole entry): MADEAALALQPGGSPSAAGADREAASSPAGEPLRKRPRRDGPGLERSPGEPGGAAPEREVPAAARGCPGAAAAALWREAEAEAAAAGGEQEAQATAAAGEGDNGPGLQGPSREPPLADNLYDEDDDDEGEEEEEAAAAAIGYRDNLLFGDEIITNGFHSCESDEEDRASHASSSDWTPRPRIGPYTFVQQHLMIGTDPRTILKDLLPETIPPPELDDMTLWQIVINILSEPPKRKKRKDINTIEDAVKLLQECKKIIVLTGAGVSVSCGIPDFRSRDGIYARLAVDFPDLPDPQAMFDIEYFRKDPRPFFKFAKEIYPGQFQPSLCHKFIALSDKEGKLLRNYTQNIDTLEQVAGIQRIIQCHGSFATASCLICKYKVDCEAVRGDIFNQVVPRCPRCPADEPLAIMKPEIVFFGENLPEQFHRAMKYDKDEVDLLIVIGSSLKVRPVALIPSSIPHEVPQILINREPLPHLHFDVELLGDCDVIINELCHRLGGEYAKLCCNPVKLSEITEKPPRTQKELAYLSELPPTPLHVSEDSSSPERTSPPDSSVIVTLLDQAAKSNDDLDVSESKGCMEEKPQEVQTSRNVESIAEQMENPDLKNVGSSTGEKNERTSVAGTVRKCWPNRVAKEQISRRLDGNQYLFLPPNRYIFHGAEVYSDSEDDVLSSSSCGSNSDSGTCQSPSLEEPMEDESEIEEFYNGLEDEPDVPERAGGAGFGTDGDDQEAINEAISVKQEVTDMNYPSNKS
Put plainly: Inhibition of human recombinant GST-tagged SIRT1 after 4 hrs by homogeneous fluorescent deacetylase assay. An outline of the steps:
as §1

As for `NC(=O)c1ccc[n+]([C@@H]2O[C@H](COP(=O)([O-])OP(=O)(O)OC[C@H]3O[C@@H](n4c(-c5ccc(Cl)cc5)nc5c(N)ncnc54)[C@H](O)[C@@H]3O)[C@@H](O)[C@H]2O)c1`, in experiment [1], the IC50 came to 35 µM.
As to `Nc1ncnc2c1nc(-c1ccccc1)n2[C@@H]1O[C@H](COP(=O)(O)O)[C@@H](O)[C@H]1O`, the IC50 in experiment [2] worked out at 31 µM; in experiment [1], 29 µM.
As to `NC(=O)c1ccc[n+]([C@@H]2O[C@H](COP(=O)([O-])OP(=O)(O)OC[C@H]3O[C@@H](n4c(Br)nc5c(N)ncnc54)[C@H](O)[C@@H]3O)[C@@H](O)[C@H]2O)c1`, in experiment [1], the half-maximal inhibitory concentration (IC50) amounted to 28 µM.
Still for that read-out and setting: in the case of `Cc1ccc(-c2nc3c(N)ncnc3n2[C@@H]2O[C@H](COP(=O)(O)OP(=O)([O-])OC[C@H]3O[C@@H]([n+]4cccc(C(N)=O)c4)[C@H](O)[C@@H]3O)[C@@H](O)[C@H]2O)cc1` it was 52 µM.
For the compound `COc1ccc(-c2nc3c(N)ncnc3n2[C@@H]2O[C@H](COP(=O)(O)OP(=O)([O-])OC[C@H]3O[C@@H]([n+]4cccc(C(N)=O)c4)[C@H](O)[C@@H]3O)[C@@H](O)[C@H]2O)cc1`, the IC50 in experiment [1] came to 43 µM.
Still for that read-out and setting: under `NC(=O)c1ccc[n+]([C@@H]2O[C@H](COP(=O)([O-])OP(=O)(O)OC[C@H]3O[C@@H](n4c(-c5ccccc5)nc5c(N)ncnc54)[C@H](O)[C@@H]3O)[C@@H](O)[C@H]2O)c1` stands 123 µM.

The term IC50 denotes the concentration at which inhibition is half-maximal.

These data come from ChEMBL document CHEMBL1773060, “Two-step synthesis of novel, bioactive derivatives of the ubiquitous cofactor nicotinamide adenine dinucleotide (NAD)” (J Med Chem, 2011).
